# Results published in ChEMBL document CHEMBL4622925, “N1-Substituted benzimidazole scaffold for farnesoid X receptor (FXR) agonists accompanying prominent selectivity against vitamin D receptor (VDR)” (Bioorg Med Chem, 2020).
# Tested on: HEK-293T
# Experiment: Cytotoxicity against human HEK293T cells assessed as cell viability by MTT assay
# Format: cell-based
# Conditions: not given
row,Structure (SMILES),Activity
1,CC(=O)N1CCC(n2c(-c3ccc(OCc4c(-c5c(Cl)cccc5Cl)noc4C(C)C)cc3)nc3ccc(C(=O)O)cc32)CC1,Toxic
2,CCC(CC)n1c(-c2ccc(OCc3c(-c4c(Cl)cccc4Cl)noc3C(C)C)cc2F)nc2ccc(C(=O)O)cc21,Toxic
3,CC(C)c1onc(-c2c(Cl)cccc2Cl)c1COc1ccc(-c2nc3ccc(C(=O)O)cc3n2C)cc1,Toxic
4,CC(=O)C1CCC(Cn2c(-c3ccc(OCc4c(-c5c(Cl)cccc5Cl)noc4C(C)C)cc3)nc3ccc(C(=O)O)cc32)CC1 (stereo not drawn),Toxic
5,CC(C)c1onc(-c2c(Cl)cccc2Cl)c1COc1ccc(-c2nc3ccc(C(=O)O)cc3n2CC2CCCCC2)c(F)c1,Toxic
6,CCn1c(-c2ccc(OCc3c(-c4c(Cl)cccc4Cl)noc3C(C)C)cc2)nc2ccc(C(=O)O)cc21,Toxic
7,CCC(CC)n1c(-c2ccc(OCc3c(-c4c(Cl)cccc4Cl)noc3C(C)C)cc2Cl)nc2ccc(C(=O)O)cc21,Toxic
8,CC(C)c1onc(-c2c(Cl)cccc2Cl)c1COc1ccc(-c2nc3ccc(C(=O)O)cc3n2CC2CCCCC2)c(Cl)c1,Toxic
9,CCC(CC)n1c(-c2ccc(OCc3c(-c4c(Cl)cccc4Cl)noc3C(C)C)cc2)nc2ccc(C(=O)O)cc21,Toxic
10,CCCC(CCC)n1c(-c2ccc(OCc3c(-c4c(Cl)cccc4Cl)noc3C(C)C)cc2)nc2ccc(C(=O)O)cc21,Toxic
11,CC(C)c1onc(-c2c(Cl)cccc2Cl)c1COc1ccc(-c2nc3ccc(C(=O)O)cc3n2C2CCCCCC2)cc1,Toxic
12,CC(C)c1onc(-c2c(Cl)cccc2Cl)c1COc1ccc(-c2nc3ccc(C(=O)O)cc3n2-c2ccc(F)cc2)cc1,Toxic
13,CC(C)c1onc(-c2c(Cl)cccc2Cl)c1COc1ccc(-c2nc3ccc(C(=O)O)cc3n2Cc2ccc(F)cc2)cc1,Toxic
14,CC(C)c1onc(-c2c(Cl)cccc2Cl)c1COc1ccc(-c2nc3ccc(C(=O)O)cc3n2CC(C)(C)C)cc1,Toxic
15,CC(C)c1onc(-c2c(Cl)cccc2Cl)c1COc1ccc(-c2nc3ccc(C(=O)O)cc3n2C2CC2)cc1,Toxic
16,CC(C)c1onc(-c2c(Cl)cccc2Cl)c1COc1ccc(-c2nc3ccc(C(=O)O)cc3n2C2CCC2)cc1,Toxic
17,CC(C)c1onc(-c2c(Cl)cccc2Cl)c1COc1ccc(-c2nc3ccc(C(=O)O)cc3n2C)cc1Cl,Toxic
18,CC(C)c1onc(-c2c(Cl)cccc2Cl)c1COc1ccc(-c2nc3ccc(C(=O)O)cc3n2C(C)C)cc1,Toxic
19,CC(C)c1onc(-c2c(Cl)cccc2Cl)c1COc1ccc(-c2nc3ccc(C(=O)O)cc3n2CC2CCCCC2)cc1,Toxic
20,CC(C)c1onc(-c2c(Cl)cccc2Cl)c1COc1ccc(-c2nc3ccc(C(=O)O)cc3n2C)c(Cl)c1,Toxic
21,CC(C)Cn1c(-c2ccc(OCc3c(-c4c(Cl)cccc4Cl)noc3C(C)C)cc2)nc2ccc(C(=O)O)cc21,Toxic
22,CC(C)c1onc(-c2c(Cl)cccc2Cl)c1COc1ccc(-c2nc3ccc(C(=O)O)cc3n2CC2CC2)cc1,Toxic
23,CC(C)c1onc(-c2c(Cl)cccc2Cl)c1COc1ccc(-c2nc3ccc(C(=O)O)cc3n2C2CCCC2)cc1,Toxic
24,CC(C)c1onc(-c2c(Cl)cccc2Cl)c1COc1ccc(-c2nc3cc(C(=O)O)ccc3n2C)cc1,Toxic
25,CCCn1c(-c2ccc(OCc3c(-c4c(Cl)cccc4Cl)noc3C(C)C)cc2)nc2ccc(C(=O)O)cc21,Toxic
26,CC(C)c1onc(-c2c(Cl)cccc2Cl)c1COc1ccc(-c2nc3ccc(C(=O)O)cc3n2C2CCCCC2)cc1,Toxic

# Molecular target: T1, Bile acid receptor (Homo sapiens, UniProt Q96RI1)
# T1 sequence (Q96RI1 whole entry): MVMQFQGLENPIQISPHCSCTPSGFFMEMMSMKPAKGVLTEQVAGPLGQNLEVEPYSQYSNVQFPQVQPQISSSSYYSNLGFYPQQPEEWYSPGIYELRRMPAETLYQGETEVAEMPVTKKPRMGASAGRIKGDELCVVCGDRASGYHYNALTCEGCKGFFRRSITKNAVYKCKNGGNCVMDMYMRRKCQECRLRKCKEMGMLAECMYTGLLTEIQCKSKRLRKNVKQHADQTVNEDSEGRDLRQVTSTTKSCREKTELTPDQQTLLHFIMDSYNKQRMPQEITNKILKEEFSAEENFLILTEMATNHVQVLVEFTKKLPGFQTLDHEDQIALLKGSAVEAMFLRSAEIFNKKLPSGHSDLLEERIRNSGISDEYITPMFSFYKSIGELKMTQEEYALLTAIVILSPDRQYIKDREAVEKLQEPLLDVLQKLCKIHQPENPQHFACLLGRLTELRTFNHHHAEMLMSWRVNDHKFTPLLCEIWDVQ
# Experiment: Agonist activity at human FXR expressed in human HuH7 cells by luciferase reporter gene assay
# Format: cell-based, Huh-7
# Conditions: not given
row,EC50 [nM],Structure (SMILES)
1,1.6,CCC(CC)n1c(-c2ccc(OCc3c(-c4c(Cl)cccc4Cl)noc3C(C)C)cc2Cl)nc2ccc(C(=O)O)cc21
2,13,CC(C)c1onc(-c2c(Cl)cccc2Cl)c1COc1ccc(-c2nc3ccc(C(=O)O)cc3n2CC(C)(C)C)cc1

# Molecular target: T1, Bile acid receptor
# Experiment: Agonist activity at GST-fused FXR-LBD (unknown origin) incubated with Fluorecein-SRC2-2 coactivator peptide as substrate by TR-FRET assay
# Conditions: not given
row,EC50 [nM],Structure (SMILES)
1,21.6,CCC(CC)n1c(-c2ccc(OCc3c(-c4c(Cl)cccc4Cl)noc3C(C)C)cc2Cl)nc2ccc(C(=O)O)cc21
2,24.8,CC(C)c1onc(-c2c(Cl)cccc2Cl)c1COc1ccc(-c2nc3ccc(C(=O)O)cc3n2CC(C)(C)C)cc1

# Molecular target: T2, Vitamin D3 receptor (Homo sapiens, UniProt P11473)
# T2 sequence (P11473 whole entry): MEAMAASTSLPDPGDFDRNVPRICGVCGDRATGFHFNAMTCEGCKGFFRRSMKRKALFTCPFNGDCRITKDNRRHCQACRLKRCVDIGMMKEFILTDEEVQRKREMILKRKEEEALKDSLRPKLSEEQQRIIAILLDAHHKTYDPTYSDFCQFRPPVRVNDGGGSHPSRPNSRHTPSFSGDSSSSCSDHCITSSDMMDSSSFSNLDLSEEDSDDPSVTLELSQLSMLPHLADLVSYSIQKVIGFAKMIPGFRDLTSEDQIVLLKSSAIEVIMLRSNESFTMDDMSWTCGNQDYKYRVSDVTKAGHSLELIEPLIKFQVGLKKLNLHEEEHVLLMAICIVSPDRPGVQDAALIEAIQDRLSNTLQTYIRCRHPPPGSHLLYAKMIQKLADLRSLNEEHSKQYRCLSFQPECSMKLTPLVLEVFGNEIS
# Experiment: Antagonist activity at human VDR transfected in HEK293T cells measured after 24 hrs by luciferase reporter gene assay
# Format: cell-based, HEK-293T
# Conditions: not given
row,IC50 [nM],Structure (SMILES)
1,> 10000,CC(=O)N1CCC(n2c(-c3ccc(OCc4c(-c5c(Cl)cccc5Cl)noc4C(C)C)cc3)nc3ccc(C(=O)O)cc32)CC1
2,> 10000,CCC(CC)n1c(-c2ccc(OCc3c(-c4c(Cl)cccc4Cl)noc3C(C)C)cc2F)nc2ccc(C(=O)O)cc21
3,> 10000,CC(=O)C1CCC(Cn2c(-c3ccc(OCc4c(-c5c(Cl)cccc5Cl)noc4C(C)C)cc3)nc3ccc(C(=O)O)cc32)CC1 (stereo not drawn)
4,> 10000,CCCC(CCC)n1c(-c2ccc(OCc3c(-c4c(Cl)cccc4Cl)noc3C(C)C)cc2)nc2ccc(C(=O)O)cc21
5,> 10000,CC(C)c1onc(-c2c(Cl)cccc2Cl)c1COc1ccc(/C=C/c2cccc(C(=O)O)c2)c(Cl)c1

# Tested on: Huh-7
# Experiment: Cytotoxicity against human HuH7 cells assessed as cell viability by MTT assay
# Format: cell-based
# Conditions: not given
row,Structure (SMILES),Activity
1,CC(=O)N1CCC(n2c(-c3ccc(OCc4c(-c5c(Cl)cccc5Cl)noc4C(C)C)cc3)nc3ccc(C(=O)O)cc32)CC1,Toxic
2,CCC(CC)n1c(-c2ccc(OCc3c(-c4c(Cl)cccc4Cl)noc3C(C)C)cc2F)nc2ccc(C(=O)O)cc21,Toxic
3,CC(C)c1onc(-c2c(Cl)cccc2Cl)c1COc1ccc(-c2nc3ccc(C(=O)O)cc3n2C)cc1,Toxic
4,CC(=O)C1CCC(Cn2c(-c3ccc(OCc4c(-c5c(Cl)cccc5Cl)noc4C(C)C)cc3)nc3ccc(C(=O)O)cc32)CC1 (stereo not drawn),Toxic
5,CC(C)c1onc(-c2c(Cl)cccc2Cl)c1COc1ccc(-c2nc3ccc(C(=O)O)cc3n2CC2CCCCC2)c(F)c1,Toxic
6,CCn1c(-c2ccc(OCc3c(-c4c(Cl)cccc4Cl)noc3C(C)C)cc2)nc2ccc(C(=O)O)cc21,Toxic
7,CCC(CC)n1c(-c2ccc(OCc3c(-c4c(Cl)cccc4Cl)noc3C(C)C)cc2Cl)nc2ccc(C(=O)O)cc21,Toxic
8,CC(C)c1onc(-c2c(Cl)cccc2Cl)c1COc1ccc(-c2nc3ccc(C(=O)O)cc3n2CC2CCCCC2)c(Cl)c1,Toxic
9,CCC(CC)n1c(-c2ccc(OCc3c(-c4c(Cl)cccc4Cl)noc3C(C)C)cc2)nc2ccc(C(=O)O)cc21,Toxic
10,CCCC(CCC)n1c(-c2ccc(OCc3c(-c4c(Cl)cccc4Cl)noc3C(C)C)cc2)nc2ccc(C(=O)O)cc21,Toxic
11,CC(C)c1onc(-c2c(Cl)cccc2Cl)c1COc1ccc(-c2nc3ccc(C(=O)O)cc3n2C2CCCCCC2)cc1,Toxic
12,CC(C)c1onc(-c2c(Cl)cccc2Cl)c1COc1ccc(-c2nc3ccc(C(=O)O)cc3n2-c2ccc(F)cc2)cc1,Toxic
13,CC(C)c1onc(-c2c(Cl)cccc2Cl)c1COc1ccc(-c2nc3ccc(C(=O)O)cc3n2Cc2ccc(F)cc2)cc1,Toxic
14,CC(C)c1onc(-c2c(Cl)cccc2Cl)c1COc1ccc(-c2nc3ccc(C(=O)O)cc3n2CC(C)(C)C)cc1,Toxic
15,CC(C)c1onc(-c2c(Cl)cccc2Cl)c1COc1ccc(-c2nc3ccc(C(=O)O)cc3n2C2CC2)cc1,Toxic
16,CC(C)c1onc(-c2c(Cl)cccc2Cl)c1COc1ccc(-c2nc3ccc(C(=O)O)cc3n2C2CCC2)cc1,Toxic
17,CC(C)c1onc(-c2c(Cl)cccc2Cl)c1COc1ccc(-c2nc3ccc(C(=O)O)cc3n2C)cc1Cl,Toxic
18,CC(C)c1onc(-c2c(Cl)cccc2Cl)c1COc1ccc(-c2nc3ccc(C(=O)O)cc3n2C(C)C)cc1,Toxic
19,CC(C)c1onc(-c2c(Cl)cccc2Cl)c1COc1ccc(-c2nc3ccc(C(=O)O)cc3n2CC2CCCCC2)cc1,Toxic
20,CC(C)c1onc(-c2c(Cl)cccc2Cl)c1COc1ccc(-c2nc3ccc(C(=O)O)cc3n2C)c(Cl)c1,Toxic
21,CC(C)Cn1c(-c2ccc(OCc3c(-c4c(Cl)cccc4Cl)noc3C(C)C)cc2)nc2ccc(C(=O)O)cc21,Toxic
22,CC(C)c1onc(-c2c(Cl)cccc2Cl)c1COc1ccc(-c2nc3ccc(C(=O)O)cc3n2CC2CC2)cc1,Toxic
23,CC(C)c1onc(-c2c(Cl)cccc2Cl)c1COc1ccc(-c2nc3ccc(C(=O)O)cc3n2C2CCCC2)cc1,Toxic
24,CC(C)c1onc(-c2c(Cl)cccc2Cl)c1COc1ccc(-c2nc3cc(C(=O)O)ccc3n2C)cc1,Toxic
25,CCCn1c(-c2ccc(OCc3c(-c4c(Cl)cccc4Cl)noc3C(C)C)cc2)nc2ccc(C(=O)O)cc21,Toxic
26,CC(C)c1onc(-c2c(Cl)cccc2Cl)c1COc1ccc(-c2nc3ccc(C(=O)O)cc3n2C2CCCCC2)cc1,Toxic

# Tested on: not listed separately
# Experiment: Cytotoxicity against mouse ST-2 cells assessed as cell viability upto 5 uM incubated for 12 days by WST-8 assay
# Format: cell-based
# Conditions: 288 h
# Outline: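 ST-2 mesenchymal stem cells kept 12 days in RPMI-1640 medium containing compound at 0–10 μM. Viability read by WST-8 assay and expressed relative to untreated (0 μM) cells set as 100%. Means ± S.D., n=5.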
row,Structure (SMILES),Activity
1,CCC(CC)n1c(-c2ccc(OCc3c(-c4c(Cl)cccc4Cl)noc3C(C)C)cc2)nc2ccc(C(=O)O)cc21,Non-Toxic
2,CC(C)c1onc(-c2c(Cl)cccc2Cl)c1COc1ccc(-c2nc3ccc(C(=O)O)cc3n2CC2CCCCC2)cc1,Non-Toxic
